Compound activity as filed in PubChem.
The list is not random: actives were taken first. Their share in the collection is about 3.6%.
SR-BI DiI-HDL act = SR-BI HDL lipid transfer activation. 0.096% of 320,000 active. CHO ldlA[mSR-BI] cells, DiI-HDL uptake fluorescence, 3 h; 100 = double the neutral-control signal. activation, % at 12.5 µM;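 active means mean replicate activation of at least 60% and every replicate at or above 60%; inconclusive means mean or all-replicate condition met, but not both; inactive means mean below 60% and not all replicates reaching 60%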;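 further: 0% = median plate neutral-control signal and 100% = twice that signal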
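Material – SR-BI-overexpressing, LDLR-lacking CHO cells · Medium – BSA-supplemented, HEPES-buffered Ham's F12, pH 7.4 · Doses – single concentration · Times – compound with DiI-HDL co-incubation, 3 h at 37 °C · Measured by – bottom-read fluorescence, 550/595 nm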
SR-BI HDL uptake = inhibitors of mouse SR-BI mediated HDL lipid uptake; ldlA[mSR-BI] CHO cells, DiI-HDL uptake fluorescence, 3 h; inhibition, % at 12.5 µM; 0.96% of 320,000 active; AID 488896;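 active means mean replicate inhibition of at least 70% and a set share of replicates each scoring 70 or more; inconclusive means meets just one of the two criteria; inactive means fails both criteria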;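 further: 0% = median of neutral control wells and 100% = median of positive control wells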
Target sequence (Q61009 whole entry, looked up): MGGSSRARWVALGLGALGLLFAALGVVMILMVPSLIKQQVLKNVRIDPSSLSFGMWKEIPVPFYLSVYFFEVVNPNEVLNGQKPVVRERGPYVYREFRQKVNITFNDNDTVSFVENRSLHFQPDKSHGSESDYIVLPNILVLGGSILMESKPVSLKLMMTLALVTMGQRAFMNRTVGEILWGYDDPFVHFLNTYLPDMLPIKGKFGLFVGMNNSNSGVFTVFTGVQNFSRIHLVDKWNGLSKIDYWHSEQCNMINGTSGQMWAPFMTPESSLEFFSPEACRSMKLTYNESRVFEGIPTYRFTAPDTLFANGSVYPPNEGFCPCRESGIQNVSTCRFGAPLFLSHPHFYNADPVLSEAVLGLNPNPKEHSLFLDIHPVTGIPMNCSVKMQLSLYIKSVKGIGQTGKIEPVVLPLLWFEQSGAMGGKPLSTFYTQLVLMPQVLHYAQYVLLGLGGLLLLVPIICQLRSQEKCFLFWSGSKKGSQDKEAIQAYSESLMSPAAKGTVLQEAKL
HSF1 activator = increases HSF-1 driven luciferase reporter signal | NIH3T3-HGL HSF-1 luciferase reporter, MG132, 8 h; 100% = twice DMSO control signal | activation, % at 9 µM | 1.7% of 300,000 active | AID 504408;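 active means mean replicate activation of at least 50% with a set share of replicates each reaching 50%; inconclusive means only one of those two conditions met; inactive means mean below 50% and too few replicates reaching it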;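 further: 0% = median of the neutral control wells and 100% = twice that signal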
MITF act = activators of MITF-driven TRPM1 promoter activity in SK-MEL-5 cells | SK-MEL-5 TRPM1-promoter luciferase, 24 h; % of positive control, neutral wells = 0 | activation, % at 12.5 µM | 0.75% of 300,000 active;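 active means mean activation of at least 80% with every replicate also reaching 80%; inconclusive means mean reaches 80% but some replicate falls short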;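 further: 0% = neutral control wells and 100% = parthenolide positive control wells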
Wnt bcat act = activates Wnt/beta-catenin signaling in a reporter cell assay; activator, plate reader; activation, % at 9.35 µM; 1.2% of 300,000 active; AID 743398; in the data active means activation above about 30%, passing the limit was not always enough; inconclusive means no clear call, values can overlap the other calls;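 further: 0% = neutral control wells and 100% = positive control wells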
An asterisk follows results filed as active; ? = inconclusive; / = no result given.

SMILES | SR-BI DiI-HDL act | SR-BI HDL uptake | HSF1 activator | MITF act | Wnt bcat act
N/C(=N\OC(=O)CCC1CCCC1)c1ccccn1 | 17.6 | -17.6 | 25.4 | 32.6 | 52.1*
NS(=O)(=O)c1ccc(CNC(=S)Nc2cc(S(=O)(=O)N3CCOCC3)ccc2Cl)cc1 | -16.1 | 16.1 | / | 3.6 | 0.8
Cc1cc(O)c(-c2cc(C(=O)Nc3sc4c(c3C(=O)NCc3ccco3)CCC4)[nH]n2)cc1C | / | / | -3.6 | 3.4 | -1.8
CCN(C(=O)COC(=O)c1cc(-c2ccccc2)nc2c1c(C)nn2-c1ccccc1)C1CCS(=O)(=O)C1 (configuration not stated) | -50.1 | 50.1 | 0.0 | 6.6 | /
COc1cc2cc(C(=O)Nc3ccc4c(c3)OCCO4)[nH]c2cc1OC | -71.0 | ? | -73.9 | -12.3 | -7.5
COc1ccccc1-c1ccc([C@@H]2C[C@H]3[C@@H](CN2)CON3C)cc1 | / | / | / | / | 7.4
Cc1noc(C)c1C(=O)OCC(=O)c1ccc[nH]1 | -28.3 | 28.4 | 1.9 | -2.9 | -1.6
COc1cccc(CNC(=O)[C@H]2CCCN2C(=O)[C@H]2CCCN2C(=O)c2cccc(Cl)c2)c1 | / | / | / | / | 3.1
COc1ccc(OCCNC(=O)c2ccc3nc(C)c(N(C)Cc4ccc(NC(C)=O)cc4)n3c2)cc1 | / | / | / | / | -1.1
O=C(Nc1ccc(NC(=O)c2ccccc2F)cc1)c1cccs1 | -15.2 | 15.2 | / | 136.9* | 37.0*
O=C1NN=C2CCCCCCCCCCC12 (configuration not stated) | / | / | / | / | -4.0
Cc1ccc(-c2cn3c(=O)cc(C)[nH]c3n2)cc1 | 19.5 | -19.5 | -22.9 | 61.0 | 44.8*
Cc1c(C(=O)N(Cc2ccncc2)CC2CCCO2)oc2c(F)cccc12 (configuration not stated) | 15.6 | -15.6 | 52.5* | -7.6 | 2.2
CCCCCCC(=O)c1c(C)[nH]c(C(=O)OCC)c1C | -40.8 | 40.8 | 53.2* | / | /
Cc1ccc(S(=O)(=O)c2c(C)cc(C)nc2N2CCCCC2)cc1 | -3.2 | 3.2 | 58.1* | -14.5 | -0.4
O=C(Nc1nccs1)c1c(O)c2c([nH]c1=O)CCCC2 | / | / | / | 49.6 | 49.8*
OC(c1ccc(F)c(F)c1)c1ncc(-c2ccc(F)cc2)[nH]1 (configuration not stated) | / | / | / | / | -0.3
CC1(C(=O)Nc2nc3ccccc3s2)CC1(Br)Br (configuration not stated) | 5.6 | -5.6 | 19.6 | 82.9* | 13.7
Cc1cccc(C(=O)OCC(=O)N2CCCCCC2)c1C | -20.9 | 20.9 | / | 79.0 | 34.3*
O=C(C[C@@H]1C=C[C@@H](NC(=O)c2cccnc2)[C@@H](CO)O1)NCc1ccncn1 | / | / | / | / | -1.7
[O-][N+](=Cc1c(Cl)cccc1Cl)CC1(O)CCCCC1 | / | / | / | / | -0.5
COC(=O)N(C)C[C@@H]1OCc2cn(nn2)CCCC(=O)N([C@@H](C)CO)C[C@H]1C | / | / | / | / | -1.1
N#CCCN1CCN(C(=S)c2ccc(-c3ccc(Cl)c(Cl)c3)o2)CC1 | -61.1 | 61.1 | 100.1* | 47.6 | /
O=C(Nc1ccccc1N1CCN(c2ccccc2)CC1)c1ccccc1F | -75.0 | 75.0* | -39.9 | 10.8 | -27.9
COc1ccc(NC(=O)CSc2c3c(nc4cc(Cl)ccc24)CCCC3)cc1OC | -57.7 | 57.7 | 127.5* | -16.9 | 3.4
SMILES | SR-BI DiI-HDL act | SR-BI HDL uptake | HSF1 activator | MITF act | Wnt bcat act
COc1cccc(CNC(=O)[C@H]2CCCN2C(=O)[C@H]2CCCN2C(=O)c2ccc(C)c(C)c2)c1 | / | / | / | / | 0.2
Nc1ccc2c(c1)-c1ccc(F)cc1C2=O | 9.3 | -9.3 | / | 3.3 | 8.8
Cc1c(-c2ccc(Br)cc2)nc2ccccn12 | -18.4 | 18.4 | 51.5* | 41.5 | -0.8
CCOC(=O)N1CCN(C(=O)/C=C/c2ccc(C(C)(C)C)cc2)CC1 | -27.1 | 27.1 | -5.5 | / | -1.3
COCCOC(=O)C(C#N)c1nc2ccccc2nc1N1CCN(Cc2ccccc2)CC1 (configuration not stated) | -37.9 | 37.9 | 13.2 | / | -2.9
O=C1c2ccccc2C(=O)C1c1ccc(O)cc1 | 14.2 | -14.2 | 72.4* | 58.5 | ?
O=C(Nc1ccc2ccccc2n1)c1ccccc1Br | -4.7 | 4.7 | 70.9* | 26.0 | 35.1*
O=C1C=C(c2ccccc2)C[C@@H](c2ccc(Cl)cc2)C1 | -36.1 | 36.1 | / | 22.4 | -4.3
N#Cc1ccc(OCCN2CCc3ccccc3C2)cc1 | 10.8 | -10.8 | 84.6* | / | 6.4
CCOc1ccc(NC(=O)COc2ccccc2)c([N+](=O)[O-])c1 | -36.3 | 36.3 | 40.2 | 130.0* | 1.8
COc1ccc2c(c1)[C@@]1(OCCC=C[C@H]1C)C(=O)N2Cc1ccccc1C(F)(F)F | / | / | / | / | -5.5
CCOC(=O)Cc1c(-c2cccc(Br)c2)nc2c3ccccc3ccn12 | / | / | / | / | 3.8
Cc1noc(C)c1C(=O)OCC(=O)c1cc(C)n(Cc2ccccc2Cl)c1C | 12.8 | -12.8 | 23.6 | 54.9 | 40.6*
Cc1cc(C)cc(OCC(=O)Nc2ccc(N3CCCC3)cc2)c1 | -74.6 | 74.6* | 13.2 | -6.7 | /
COc1ccccc1Cc1c(-c2cccc(Cl)c2)nc2c3ccccc3ccn12 | / | / | / | / | 1.3
CCOC(=O)c1c(C)sc2c1N(C(=O)CCl)c1cc(Cl)ccc1S2 | -0.2 | 0.2 | 79.3* | -81.1 | /
CCc1cccc(NC(=O)c2cccc(S(=O)(=O)N3CCN(C)CC3)c2)c1 | / | / | 78.3* | -5.7 | -1.6
O=C(COc1ccc(F)cc1)c1ccc2c(c1)CCCC2 | -12.4 | 12.4 | 77.7* | ? | /
O=C(/C=C/c1ccco1)NC(=S)Nc1cc(-c2nc3ccccc3s2)ccc1Cl | -37.4 | 37.4 | / | -9.2 | 49.6*
CC(C)c1[nH]nc2c1C(c1cccnc1)C(C#N)=C(N)O2 (configuration not stated) | 13.9 | -13.9 | 6.0 | 6.5 | /
C#CCNC(=O)C[C@H]1C[C@@]2(C(=O)OC)C(=C[C@H](C(C)C)O[C@@H]2C2CC2)N(Cc2ccccc2)C1=O | / | / | / | / | 1.0
Fc1ccc(-c2nnc3ccc(N4CCc5ccccc5C4)nn23)cc1 | -59.0 | 59.0 | 79.6* | / | 0.0
COc1ccccc1NC(=O)c1cc(-c2ccc(OC)c(OC)c2)nc2ccccc12 | -51.5 | 51.5 | -6.6 | 3.7 | 5.6
CC(NC(=O)/C=C/c1ccco1)c1nc2ccccc2n1Cc1cccc(Cl)c1 (configuration not stated) | -18.6 | 18.6 | 70.3* | 17.4 | 3.5
Cn1c(SCc2ccc(F)cc2)nnc1-c1ccccn1 | 2.6 | -2.6 | 20.0 | 51.6 | 43.2*
CC(=O)Nc1cc([N+](=O)[O-])ccc1OCc1ccccc1 | 2.2 | -2.2 | / | -1.6 | 1.9
O=C1C=C(C2OC(CO)C(O)C2O)C(=O)N1 (configuration not stated) | -2.1 | 2.1 | / | -2.5 | -1.0
COc1ccc(C=CC(=O)c2ccc([N+](=O)[O-])cc2)cc1 | -11.4 | 11.4 | / | -4.1 | -1.4
c1ccc2c(c1)Nc1cc3ccccc3cc1O2 | -11.2 | 11.2 | / | 44.2 | 6.9
